What was measured:
[1] = tested on: GP1bα; assay: GP1bα pulldown from human platelet lysates; assay type: binding; settings: 60 μg biotinylated bait, 1 h, 4°C, western blot; Figure 4E
[2] = tested on: GP1bα; settings: through the A1 domain; ref Azuma et al., 1991; cited from earlier work
[3] = tested on: Dkk-1; settings: ref Chae et al., 2016; cited from earlier work
[4] = tested on: C57BL/6 mice; assay: BALF inflammatory cell counts; assay type: in vivo, mouse; settings: C. albicans intranasal, inhibitor 10 or 20 μg/kg i.p., Figure 2I
[5] = tested on: C. albicans; assay: lung fungal burden; assay type: in vivo
In short: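 Whole-lung C. albicans CFU was counted in C57BL/6 mice 24 h after the last of 8 intranasal challenges (1 × 10^5 viable cells in saline, every other day). Dkk-1 inhibitor or recombinant mouse Dkk-1 (5 μg/kg) was given i.p. together with each challenge.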

[6] = tested on: C57BL/6 mice; assay: cytokines from lung by ELISA; assay type: in vivo, mouse
In short: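 C57BL/6 mice received 1 × 10^5 viable C. albicans intranasally every other day for 8 challenges. Fungal cells were thawed (>95% viable), washed and suspended in normal saline. Dkk-1 inhibitor (10 or 20 μg/kg) or recombinant mouse Dkk-1 (5 μg/kg) was given i.p. at each challenge. Lungs were taken 24 h after the last challenge, and cytokines in lung homogenate supernatants were measured by ELISA (TMB, 450 nm).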

[7] = tested on: human platelets (platelet-rich plasma); assay: platelet aggregation assay; assay type: cell-based; settings: collagen 2.5 μg/mL or increasing candidalysin, 5 min, Figure S4G
[8] = tested on: C57BL/6 mice; assay: allergic airway disease overall; assay type: in vivo, mouse; settings: intraperitoneal route, no fungus; data not shown
[9] = tested on: GATA3^+ Th2 and RORγt^+ Th17 cells; assay: lung T cell quantitation by flow cytometry; assay type: in vivo, mouse; settings: ece1Δ/Δ C. albicans intranasal; Dkk-1 5 μg/kg i.p.; Figures 3F, 3G
In short: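 Mice were challenged with C. albicans (1 × 10^5 viable cells) intranasally every other day ×8, with recombinant mouse Dkk-1 (5 μg/kg i.p.) at each challenge, and analyzed 24 h after the final challenge. Erythrocytes in total lung cells were lysed with ACK. Cells were stained for live/dead, CD45, CD3 and CD4, split into 3 groups, fixed and permeabilized, then stained for T-bet, GATA3 or RORγt. Results are given as percentages and absolute counts.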

[10] = tested on: C57BL/6 mice; assay: airway hyperresponsiveness; assay type: in vivo, mouse; settings: ece1Δ/Δ C. albicans intranasal; Dkk-1 5 μg/kg i.p.; Figure 3B

## IFKIIISKIQIVMGLNGIPIKVAGSQNIGMI [scrambled control (SC) peptide]
[1]
  association with GP1bα from human platelet lysates: but not its scrambled control peptide

## VWF A1A2A3 tridomain: recombinant human VWF A1, A2, A3 domains (Q1238-G1874) expressed in HEK293
[2]
  binding of VWF fragment to GP1bα: binds GP1bα through the A1 domain

## NCC1CCN(c2nccc(-c3ccc4ccccc4c3)n2)CC1 [WAY 262611]
[3]
  block of Dkk-1 in vivo: previously shown to block this peptide in vivo
[4]
  BALF eosinophilia under Dkk-1 inhibitor: most notably reducing BALF eosinophilia
[4]; dose-dependent
  BALF inflammatory cell recruitment under Dkk-1 inhibitor: progressively reduced
[5]; C. albicans intranasal, inhibitor i.p., Figure 2N
  lung fungal burden under Dkk-1 inhibitor: markedly elevated lung fungal burdens
[6]; C. albicans intranasal, inhibitor 10 or 20 μg/kg i.p., Figure 2J
  secretion of IL-17 from whole lung under Dkk-1 inhibitor: inhibited secretion of IL-17
[6]; C. albicans intranasal, inhibitor 10 or 20 μg/kg i.p., Figure 2K
  secretion of IL-1β, IL-6 and TNF under Dkk-1 inhibitor: not significantly affected

## collagen
[7]
  platelet aggregation in vitro: in marked contrast to the activating GPIIb/IIIa ligand collagen

B1: Dkk-1: recombinant mouse Dkk-1 (5897-DK-010, R&D systems), Wnt pathway antagonist (protein, UniProt O54908 32-272, looked up)
Dickkopf-related protein 1: TLNSVLINSNAIKNLPPPLGGAGGQPGSAVSVAPGVLYEGGNKYQTLDNYQPYPCAEDEECGSDEYCSSPSRGAAGVGGVQICLACRKRRKRCMRHAMCCPGNYCKNGICMPSDHSHFPRGEIEESIIENLGNDHNAAAGDGYPRRTTLTSKIYHTKGQEGSVCLRSSDCAAGLCCARHFWSKICKPVLKEGQVCTKHKRKGSHGLEIFQRCYCGEGLACRIQKDHHQASNSSRLHTCQRH
[8]
  indices of allergic airway disease, Dkk-1 alone: no effect on any index of allergic airway disease
[9]
  recruitment to lung of GATA3^+ Th2 and RORγt^+ Th17 cells with exogenous Dkk-1: markedly increase recruitment to lung
[5]; ece1Δ/Δ C. albicans intranasal, Dkk-1 5 μg/kg i.p., Figure 3H
  fungal lung burden with exogenous Dkk-1: significantly reduced
[10]
  airway hyperresponsiveness with exogenous Dkk-1: significantly enhanced airway hyperresponsiveness
[6]; ece1Δ/Δ C. albicans intranasal, Dkk-1 5 μg/kg i.p., Figure 3D
  secretion of lung Th2 cytokines, especially IL-4, and IL-17 with exogenous Dkk-1: markedly enhanced
[6]; ece1Δ/Δ C. albicans intranasal, Dkk-1 5 μg/kg i.p., Figure 3E
  secretion of innate pro-inflammatory cytokines with exogenous Dkk-1: did not influence the secretion of innate pro-inflammatory cytokines
